Consider 25 molecules from ChEMBL document CHEMBL4041494, “Simple synthesis of endophenazine G and other phenazines and their evaluation as anti-methicillin-resistant Staphylococcus aureus agents” (Eur J Med Chem, 2017).

In brackets after ≈: the same amount, converted by molar mass. Activity calls are given as the source filed them. The rule behind the calls is not given here.

Experiment [1] relates to Staphylococcus aureus. Kind of experiment: Antibacterial activity against methicillin-resistant Staphylococcus aureus LAC JE2 after 24 hrs by broth microdilution assay. Type of experiment: functional. The note with it: LAC JE2, 24 h. In a few lines: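 Broth microdilution per ASM Clinical Microbiology Procedures Handbook (3rd ed.). Compound stock at pH 7, serial 2-fold dilutions in cation-adjusted Mueller Hinton II broth with 5% DMSO. Inoculum from direct colony suspension at 0.5 McFarland, 10 ul per well. Static incubation at 37°C for 24 h. MIC is the lowest concentration with no visible growth. Vancomycin positive control, medium-only negative control.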
A general note: Dilution methods test growth across graded concentrations, often in twofold steps.

Experiment [2] deals with Staphylococcus aureus. Kind of experiment: Induction of membrane disruption in methicillin-resistant Staphylococcus aureus LAC JE2 at 1 to 10 times MIC by propidium iodide staining based confocal microscopic method. Type of experiment: functional.
The nature of experiment [3]: Induction of ROS generation by HPF staining based flow cytometry.
The next experiment relates to HaCaT. Description: Cytotoxicity against human HaCaT cells assessed as reduction in cell viability by CellTiter blue assay. The format is cell-based. In a few lines:
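HaCaT keratinocytes. Compound dissolved in 2:3 NaOH (0.01 M)/DMSO, diluted in DMEM with 10% FBS and 1% penicillin-streptomycin to 4 mM top concentration (3% DMSO), then serially diluted in DMEM. Viability read by CellTiter-Blue, following resazurin absorbance change on a spectrophotometer. Absorbance plotted against concentration and IC50 calculated.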
Background: Resazurin is reduced to fluorescent resorufin, in cell work by metabolically active cells.

The subject of experiment [4] is Staphylococcus aureus. Description: Bacteriostatic activity against methicillin-resistant Staphylococcus aureus LAC JE2 at 10 times MIC by serial dilution method. Type of experiment: functional. The method in brief: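 Overnight culture diluted 1:1000 into fresh CAMHB and grown 2 h at 37°C with agitation. 1-ml aliquots then treated with 10X MIC of compound. Samples taken every 2 h, and viability counted by serial dilution and plating on tryptic soy agar.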

For experiment [5], the system named is Staphylococcus aureus. Description: Induction of membrane disruption in methicillin-resistant Staphylococcus aureus LAC JE2 at 1 to 10 times MIC measured at 15 mins interval for 4 hrs by propidium iodide staining based fluorescence assay. Type of experiment: functional. The method in brief:
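S. aureus JE2 resuspended in PBS to OD600 1.0 and treated with 1X, 2X or 10X MIC. Propidium iodide fluorescence (RFU) read in a plate reader every 15 min for 4 h.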

Experiment [6] is described as follows: Induction of ROS generation at 0.11 to 0.55 mM measured for 500 sec at 30 sec time interval in presence of NADPH by ABDA staining based photospectrometric method. In a few lines: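 Compound 10 mM in 95% DMSO/5% 0.1 M NaOH, serially diluted keeping 5% DMSO/NaOH in DPBS. NADPH 100 μM and ABDA 5 μM final added. Superoxide followed as ABDA decay at 479 nm. Triplicate per concentration. Controls: ABDA alone in buffer, and buffer alone.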

The next experiment is filed under the species Equus caballus. Description: Induction of equine heart cytochrome-c reduction at 25 to 100 uM measured for 900 sec at 30 sec time interval in presence of NADPH by photospectrometric method. Type of experiment: functional. The method in brief:
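Compound stock 10 mM in 95% DMSO/5% 0.1 M NaOH, diluted in DPBS to 200 μM and serially diluted, keeping 5% DMSO/NaOH. NADPH 100 μM, then cytochrome c 20 μM added. Absorbance at 550 nm read, with 700 nm as baseline correction. Controls: cyt-c alone, cyt-c plus NADPH, and buffer alone.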

Experiment [7] has as its system Staphylococcus aureus. Description: Antibacterial activity against methicillin-resistant Staphylococcus aureus after 24 hrs by broth microdilution assay.

One may read the MIC as the lowest concentration that inhibits growth of the organism. Read a high MIC as weaker potency. The term IC50 denotes the point on the concentration scale where inhibition reaches its midpoint. Consider `CC(C)(O)/C=C/c1cccc2nc3cccc(C(=O)O)c3nc12`, for which 32 µg/mL (≈ 104 µM) was the least that counted as inhibitory against Staphylococcus aureus [1] (MIC). For the same molecule, the result (in the experiment with Staphylococcus aureus [2]; in experiment [3]; in the experiment on Staphylococcus aureus [5]; in [6]) was inactive. The IC50 with HaCaT amounted to 306 µM. Moreover, the result in the experiment on Staphylococcus aureus [4] and in the experiment filed under Equus caballus was Active. Consider `NC(=O)c1cccc2nc3cccc(F)c3nc12`, for which, in the experiment with Staphylococcus aureus [1], the MIC was > 128 µg/mL. `O=C(O)c1cccc2nc3cccc(Br)c3nc12` displayed an MIC with Staphylococcus aureus [1] of 32 µg/mL (≈ 106 µM). The IC50 in the experiment on HaCaT came to 345 µM. `COC(=O)c1cccc2nc3cccc(C)c3nc12` gave an MIC against Staphylococcus aureus [1] of 64 µg/mL (≈ 254 µM). Still for that read-out and setting: next, `O=C(O)c1cccc2nc3c(Br)cccc3nc12`: 128 µg/mL (≈ 422 µM); `COC(=O)c1cccc2nc3c(Br)cccc3nc12`: > 128 µg/mL. As for `O=C(O)c1cccc2nc3ccccc3nc12` [PHENAZINE-1-CARBOXYLIC ACID], the MIC with Staphylococcus aureus [7] was found to be 64 µg/mL (≈ 285 µM). Take `CN(C)C(=O)c1cccc2nc3cccc(Br)c3nc12`: in the experiment with Staphylococcus aureus [1], the MIC is > 128 µg/mL.

The molecule `COC(=O)c1cccc2nc3c(/C=C/C(C)(C)O)cccc3nc12` registered an MIC against Staphylococcus aureus [1] of 128 µg/mL (≈ 397 µM). In turn, `COC(=O)c1cccc2nc3ccccc3nc12` yielded an MIC against Staphylococcus aureus [7] of 128 µg/mL (≈ 537 µM). In turn, `CS(=O)(=O)NC(=O)c1cccc2nc3cccc(Br)c3nc12` had an MIC in the experiment with Staphylococcus aureus [1] of 4 µg/mL (≈ 10.5 µM). For the same molecule, the IC50 in the experiment on HaCaT stood at 118 µM. The molecule `CS(=O)(=O)NC(=O)c1cccc2nc3cccc(Cl)c3nc12` returned an MIC against Staphylococcus aureus [1] of 2 µg/mL (≈ 5.96 µM). Moreover, the outcome (in the experiment with Staphylococcus aureus [2]; in [3]; in the experiment on Staphylococcus aureus [5]; in experiment [6]) was inactive. Further, in the experiment with HaCaT, the IC50 came to 193 µM. The result in the experiment on Staphylococcus aureus [4] and in the experiment listed under Equus caballus was Active. Regarding `COC(=O)c1cccc2nc3cccc(/C=C/C(C)(C)O)c3nc12`, the MIC against Staphylococcus aureus [1] was determined as 128 µg/mL (≈ 397 µM). Still for that read-out and setting: next, `CN(C)C(=O)c1cccc2nc3cccc(/C=C/C(C)(C)O)c3nc12`: > 128 µg/mL; `CC(C)(O)/C=C/c1cccc2nc3c(C(=O)O)cccc3nc12`: 128 µg/mL (≈ 415 µM); `O=C(O)c1cccc2nc3cccc(F)c3nc12`: 64 µg/mL (≈ 264 µM). In the case of `CC(C)(O)CCc1cccc2nc3cccc(C(=O)O)c3nc12`, inhibition of growth in the experiment with Staphylococcus aureus [1] (MIC) required 64 µg/mL (≈ 206 µM). For the molecule `CN(C)C(=O)c1cccc2nc3c(/C=C/C(C)(C)O)cccc3nc12`, the MIC with Staphylococcus aureus [1] is > 128 µg/mL. For the same molecule, the result in the experiment listed under Equus caballus was Active.

In the experiment on Staphylococcus aureus [1], `O=C(O)c1cccc2nc3cccc(Cl)c3nc12` displayed an MIC of 16 µg/mL (≈ 61.9 µM). Same read-out and setting: next, `Cc1cccc2nc3cccc(C(=O)O)c3nc12`: 32 µg/mL (≈ 134 µM); `CC(C)(O)/C=C/c1cccc2nc3cccc(C#N)c3nc12`: 128 µg/mL (≈ 442 µM); `N#Cc1cccc2nc3cccc(Br)c3nc12`: > 128 µg/mL. `NC(=O)c1cccc2nc3ccccc3nc12` came in with an MIC in the experiment on Staphylococcus aureus [7] of 64 µg/mL (≈ 287 µM). `COC(=O)c1cccc2nc3cccc(Br)c3nc12` gave an MIC in the experiment on Staphylococcus aureus [1] of 128 µg/mL (≈ 404 µM). `O=C(O)c1cccc2nc3cc(Br)ccc3nc12` yielded an MIC in the experiment on Staphylococcus aureus [1] of 64 µg/mL (≈ 211 µM).
